# Screening results as filed in PubChem BioAssay.
# Compounds with a hit are over-represented: about 4% of the library has one in this group of screens.
# ERa coact pot: enhances coactivator binding to human estrogen receptor alpha. P03372. TR-FRET ERalpha-LBD/SRC-Cy5 coactivator binding, 2 h; 100 = basal binding, no effect. coactivator binding (% of control), % at 25.6 µM. 86,000 tested, 1.3% active. AID 639; in the data active means activity above about 200%;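 further: binding measured in presence of low estradiol as agonist stimulus; 0% = peptide alone without receptor and 100% = receptor with peptide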
# ERa coact inh: ER-alpha (human) coactivator binding inhibition | P03372 | TR-FRET ER-alpha LBD / SRC-1 peptide, estradiol-bound | inhibition, % at 25.6 µM | 86,000 tested, 1.7% active | AID 629; in the data active means inhibition above about 50%;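 further: 0% = receptor plus peptide control and 100% = peptide only without receptor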
# FAK blocker: inhibitors of human focal adhesion kinase; biochemical FAK kinase activity assay; inhibition, %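 (tested at 7 µM)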; 97,000 tested, 0.84% active; AID 727;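 further: 0% = DMSO and 100% = reference compound high control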
# Smad3 inh: Smad3 (human) transcription factor binding inhibition; inhibition, % at 25 µM; TR-FRET Smad3/Dy647-FoxH1 peptide binding, europium anti-His; 88,000 tested, 0.29% active;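 active means compounds that reduce the energy-transfer binding signal between the protein and its labelled peptide by more than half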;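 further: 0% = Smad3 plus labelled peptide maximal FRET and 100% = peptide-only background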
# HIV Rev-RRE inh: inhibitors of HIV-1 Rev-RRE RNA interaction; P05866; Rev peptide-RRE RNA binding, FRET; inhibition, % at 8 µM; 97,000 tested, 0.79% active; AID 704;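 active means inhibition above the screen-wide mean plus 3 SD, cut at about 35% in these data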;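 further: 0% = median DMSO wells and 100% = median Neomycin B control wells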
#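 System: Cy5-labelled duplex RRE RNA binding fluorescein-labelled HIV Rev peptide; Signal: fluorescein-to-Cy5 FRET, 480 nm excitation; Also added: labelled Rev peptide; Compound: one concentration, 8 µM nominal; Buffer or medium: HEPES pH 7.5 salt buffer with EDTA; Read-out: % inhibition of FRET ratio versus controls; Schedule: 5 min preincubation and 15 min binding, 25 °C.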
# ERb coact inh: blocks coactivator binding to human estrogen receptor beta; Q92731; TR-FRET ER-beta LBD / SRC1-Cy5 peptide binding; receptor agonist-loaded with 1 µM estradiol; inhibition, % at 25.6 µM; 86,000 tested, 1.3% active;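 active means compounds whose percent inhibition of the receptor-coactivator binding signal exceeds about 50% in the single-dose screen, limit read from the data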;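 further: 0% = receptor plus peptide wells without compound and 100% = peptide-only wells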
# Target sequence (Q92731 whole entry, looked up, the tested form may be a part): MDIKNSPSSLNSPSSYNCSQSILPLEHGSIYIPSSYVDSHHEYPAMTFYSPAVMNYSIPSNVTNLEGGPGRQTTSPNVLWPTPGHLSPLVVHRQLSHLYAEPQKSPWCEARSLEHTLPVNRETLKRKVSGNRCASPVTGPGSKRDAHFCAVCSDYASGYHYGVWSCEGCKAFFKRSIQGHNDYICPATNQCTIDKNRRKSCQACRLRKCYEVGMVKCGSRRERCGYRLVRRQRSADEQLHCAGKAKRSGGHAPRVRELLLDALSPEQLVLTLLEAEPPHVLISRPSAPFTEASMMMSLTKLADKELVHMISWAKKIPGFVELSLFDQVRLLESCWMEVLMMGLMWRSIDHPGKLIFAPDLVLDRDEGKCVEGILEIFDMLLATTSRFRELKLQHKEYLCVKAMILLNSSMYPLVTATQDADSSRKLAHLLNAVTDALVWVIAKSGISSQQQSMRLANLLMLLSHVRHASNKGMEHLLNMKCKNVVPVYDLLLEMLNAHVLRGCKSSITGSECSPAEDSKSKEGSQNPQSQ
# FAK inh confirm: FAK (human) inhibition confirmed | 750 tested, 28% active | FAK kinase biochemical inhibition assay | shares compounds with FAK blocker | inhibition, % at 7 µM | AID 794
# Active calls of the source: *; . = not tested or not shown; [ ] = remark or other dose. Unless noted, no stated cut-off is given here; in the data, active means inhibition above about 19%; inactive means the rest.
SMILES,ERa coact pot,ERa coact inh,FAK blocker,Smad3 inh,HIV Rev-RRE inh,ERb coact inh,others
COc1ccc(OCC(=O)Nc2ccc(Cl)cc2C(=O)c2ccccc2)cc1,.,.,25*,.,10,.,FAK inh confirm=-1
CCNC(C)(C)[C@@H](SS)c1ccc(Br)cc1,.,.,.,96*,.,.,
C1C[C@@H]2CN(CCCN3CCOCC3)[C@H](C1)O2,.,.,.,4,.,.,
Cc1ccc(NC(=[OH+])c2cc3ccccc3cc2O)c(C)c1.Cc1ccc(NC(=[OH+])c2cc3ccccc3cc2O)c(C)c1.[Ni],.,.,.,50,.,.,
O=C(O)C[C@H]1OCC=C2CN3CC[C@]45C6=CC(=O)C(=O)C([N+](=O)[O-])=C6N[C@H]4[C@H]1[C@H]2C[C@H]35,.,.,.,58*,.,.,
C[C@H]1CCCC(=O)CCC/C=C/c2cc(O)cc(O)c2C(=O)O1,97,24,35*,3,10,15,FAK inh confirm=31*
CN1C(=O)C(=Cc2ccc(N3CCCCC3)o2)C(=O)N(C)C1=S,.,.,8,.,121*[fluorescence artefact?],.,
CCCNC(=O)c1c(N)n(CC2CCCO2)c2nc3ccccc3nc12 (stereo not drawn),71,12,15,61*,13,15,
O=C(O)[C@@H]1[C@H](C(=O)O)[C@]2(Cl)C(Cl)=C(Cl)[C@@]1(Cl)C2(Cl)Cl,.,.,.,16,.,.,
COCC(C)OC(=O)c1c(N)n(Cc2ccco2)c2nc3ccccc3nc12 (stereo not drawn),84,7,3,-7,23,58*[fluorescence artefact?],
COC(=O)C(O)(c1ccc(N(C)C(=O)OC(C)C)cc1)C(F)(F)F (stereo not drawn),101,4,-1,1,6,68*,
COc1ccc(Cn2c(N)c(C(=O)NCc3ccco3)c3nc4ccccc4nc32)cc1,81,73*,3,4,30,39,
CCCCn1c(NC(=O)c2ccco2)c(C(=O)OCC)c2nc3ccccc3nc21,85,4,27*,42,30,4,FAK inh confirm=0
O=P(O)(O)CCP(=O)(O)O,.,.,.,-4,.,.,
CCOC(=O)c1c(N)n(Cc2ccco2)c2nc3ccccc3nc12,88,14,3,1,18,36,
CC(C)OCCCNC(=O)c1c(N)n(CC2CCCO2)c2nc3ccccc3nc12 (stereo not drawn),84,22,4,8,12,7,
CC1=CC(=C2C(=O)NC(=S)NC2=O)C=C(C(F)(F)F)N1C,62,52*[fluorescence artefact?],0,11,5,63*[fluorescence artefact?],
CCCCOCCCn1c(N)c(C(=O)OCCOC)c2nc3ccccc3nc21,119,-13,-1,8,1,3,
C[C@H](c1ccccc1)N1CCN([C@@H](C)c2ccccc2)CC1,.,.,.,14,.,.,
CSCC[C@@H](N)P(C)(=O)O,.,.,.,-3,.,.,
O=C1CN=C(c2cccs2)c2c(sc3c2CCCC3)N1,97,3,2,-6,3,64*[fluorescence artefact?],
COc1ccc(C(=O)O[C@@H]2CC[C@@]3(C)[C@@H]4CC[C@@H]5[C@@]6(O)C[C@@H](O)[C@@]7(O)[C@@H](CN8C[C@H](C)CC[C@H]8[C@]7(C)O)[C@]6(O)C[C@@]53O[C@@]42O)cc1OC,.,.,.,20,.,.,
C[C@@H]1O[C@H](OC2[C@@H](O)[C@H](O)C(O)[C@H](O)[C@H]2O)[C@@H](N)C[C@H]1N=C(N)C(=O)O (stereo partly drawn),.,.,.,4,.,.,
NCCc1c[nH]c2ccc(OC(=O)C(=O)O)cc12,.,.,.,16,.,.,
CCOC(=O)c1c(-n2c(C)cc(C=C3C(=O)NC(=S)NC3=O)c2C)sc2c1CCCC2,.,.,0,.,41*,.,
CC(=O)O/C(=C1\C[C@@H]2[C@H]3CC=C4C[C@@H](OC(C)=O)CC[C@]4(C)[C@@H]3CC[C@@]2(C)C1=O)C(F)(F)F,.,.,.,9,.,.,
COc1cc2c(cc1OC)[C@@]13CCN4C=C5CCO[C@H]6CC(=O)N2[C@H]1[C@H]6[C@H]5C[C@H]43,.,.,.,9,.,.,
O=C1NC(=O)N(c2ccc3c(c2)OCO3)C(=O)/C1=C/c1ccc(N2CCCCC2)o1,.,.,0,.,124*[fluorescence artefact?],.,
C[C@]12CC[C@H](O)C[C@@H]1CC[C@H]1[C@H]2CC[C@@]2(C)[C@H](C3=CC(=O)OC3)[C@H](O)C[C@]12O,.,.,.,16,.,.,
Cc1ccc(/C=C2/C(=O)NC(=O)N(CCc3ccc(F)cc3)C2=O)o1,.,.,-3,.,-3,.,
